Six molecules from ChEMBL document CHEMBL1125908, “Substituted dihydrobenzopyran and dihydrobenzofuran thiazolidine-2,4-diones as hypoglycemic agents” (1991) can be followed below.

In experiment [1] the test system is 3T3-L1. Kind of experiment: In vitro fold stimulation of glucose transporter protein in 3T3-L1 adipocytes at a concentration of 10 uM. It counts as functional, Mus musculus. Summed up:
(§1)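 Differentiated 3T3-L1 adipocytes (days 7–11 after start of differentiation) exposed to compound in DMEM + 10% FBS, 0.1% DMSO final, medium renewed with fresh drug after 24 h, total 48 h. Triton X-100/EDTA/DTT extracts dot-blotted, probed with affinity-purified rabbit anti-GLUT1 (0.5 μg/mL) then 125I goat anti-rabbit IgG, gamma-counted; transporter quantified against basal-extract standard curve, fold over DMSO control.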

Experiment [2] concerns Mus musculus. Kind of experiment: Compound was evaluated for in vivo for % glucose normalization in mice at a concentration of 5 mg/kg. The format is functional. In a few lines:
(§2)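 Six- to eight-week-old C57BL/6J-ob/ob mice, acclimated 1 week, bled retroorbitally before treatment. Oral gavage once daily for four days in 0.25% (w/v) methylcellulose in water, unadjusted pH. Bled again 24 h after the fourth dose. Plasma glucose read by hexokinase UV method. Expressed as % normalization: vehicle = 0%, ciglitazone 50 mg/kg = 100%.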

In experiment [3] the test system is 3T3-L1. The experiment can be described thus: In vitro fold stimulation of glucose transporter protein in 3T3-L1 adipocytes at a concentration of 30 uM. The format is functional, Mus musculus. Summed up:
as §1

Experiment [4] deals with Mus musculus. Kind of experiment: Compound was evaluated for in vivo for % glucose normalization in mice at a concentration of 2.5 mg/kg. The format is functional. In a few lines: as §2
Experiment [5] deals with Mus musculus. The experiment can be described thus: Compound was evaluated for in vivo for % glucose normalization in mice at a concentration of 10 mg/kg. It counts as functional. In a few lines:
as §2

The nature of experiment [6]: In vitro stimulation of 2-Deoxyglucose uptake in L6 myocytes from rat skeletal myoblasts at a concentration of 30 uM. It counts as functional. In a few lines: (§3)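 Rat L6 myoblasts grown 14 days in MEMalpha + 2% FBS to fuse into myocytes, then serum-depleted 5 h. Uptake of 0.1 mM [1-14C]2-deoxyglucose in Dulbecco's PBS (+Ca, Mg) for 10 min at room temperature, stopped by ice-cold saline washes. Cells dissolved in 0.1 M NaOH and scintillation counted. Reported relative to 1 µM insulin set at 1.0.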

Experiment [7] in a line: In vitro stimulation of 2-Deoxyglucose uptake in L6 myocytes from rat skeletal myoblasts at a concentration of 3 uM. The format is functional. Summed up: as §3
Experiment [8] in a line: In vitro stimulation of 2-Deoxyglucose uptake in L6 myocytes from rat skeletal myoblasts at a concentration of 10 uM. The format is functional. Summed up: as §3
In experiment [9] the test system is Mus musculus. The experiment can be described thus: In vivo percent glucose normalization in mice at a concentration of 25 mg/kg. The format is functional. Summed up:
as §2

On to `O=C1NC(=O)C(Cc2ccc3c(c2)CC(Cc2ccccc2)O3)S1` (centres undefined), for which the GT fold stimulation with 3T3-L1 [1] was found to be 1.34; in the experiment on 3T3-L1 [3] it was 1.51. Moreover, the Glucose normalisation in the experiment with Mus musculus [2] was 65%; with Mus musculus [4] it was 0%; in the experiment on Mus musculus [5], 95%; with Mus musculus [9], 100%. Moreover, the 2-DG uptake stimulation in experiment [6] stood at 1.51; in experiment [7] it was 0.91; in [8], 1.11.
Regarding `O=C1NC(=O)C(Cc2ccc3c(c2)CCC(C2CCCCC2)O3)S1` (centres undefined), the GT fold stimulation with 3T3-L1 [1] amounted to 1.03; with 3T3-L1 [3], 1.23. Further, the Glucose normalisation with Mus musculus [2] came to 65%; with Mus musculus [4] it was 5%; in the experiment on Mus musculus [5], 75%; with Mus musculus [9] it was 69%. Moreover, the 2-DG uptake stimulation in experiment [6] is reported as 2.23; in experiment [7], 1.28; in experiment [8] it was 2.08.
Take `O=C1NC(=O)C(Cc2ccc3c(c2)CCC2(CCCC2)O3)S1` (centres undefined): the GT fold stimulation in the experiment on 3T3-L1 [1] came out at 0.95; in the experiment on 3T3-L1 [3], 1.1. The Glucose normalisation amounted to 50% with Mus musculus [2], 0% in the experiment with Mus musculus [4], 64% in the experiment with Mus musculus [5] and 52% in the experiment with Mus musculus [9]. Also, the figures for the 2-DG uptake stimulation in experiment [6], in [7] and in experiment [8] were 1.18, 0.79 and 1.06, respectively.
On to `O=C1NC(=O)C(Cc2ccc3c(c2)CCC(Cc2ccc(OCc4ccccc4)cc2)O3)S1` (centres undefined), for which the figures for the GT fold stimulation with 3T3-L1 [1] and in the experiment on 3T3-L1 [3] were 1.48 and 1.59, respectively. For the same molecule, the Glucose normalisation was 73% in the experiment on Mus musculus [2], 19% with Mus musculus [4], 100% with Mus musculus [5] and 95% in the experiment on Mus musculus [9]. Further, the 2-DG uptake stimulation was 1.34 in experiment [6], 1.42 in [7] and 1.53 in [8].
As to `O=C1NC(=O)C(Cc2ccc3c(c2)CCC(Cc2ccccc2)O3)S1` (centres undefined), the GT fold stimulation in the experiment on 3T3-L1 [1] was found to be 1.14; in the experiment with 3T3-L1 [3] it was 1.48. Further, the Glucose normalisation in the experiment on Mus musculus [2] turned out to be 48%; with Mus musculus [4], 29%; with Mus musculus [5], 70%; with Mus musculus [9], 91%. Further, the values for the 2-DG uptake stimulation in experiment [6], in [7] and in experiment [8] were 1.14, 0.91 and 1.29, respectively.
For `O=C1NC(=O)C(Cc2ccc3c(c2)CC[C@H](Cc2ccccc2)O3)S1` (some centres undefined) [ENGLITAZONE], the results for the GT fold stimulation in the experiment on 3T3-L1 [1] and in the experiment on 3T3-L1 [3] were 1.13 and 1.24, respectively. Further, the Glucose normalisation with Mus musculus [2] is 73%; in the experiment on Mus musculus [4], 31%; in the experiment with Mus musculus [5], 90%; in the experiment on Mus musculus [9] it was 88%. The 2-DG uptake stimulation in experiment [6] was found to be 1.27; in experiment [7], 0.77; in experiment [8], 0.91.
